The record followed here is ChEMBL document CHEMBL4118202, “Chiral analogues of (+)-cyclazosin as potent α1B-adrenoceptor selective antagonist” (Bioorg Med Chem, 2018).

Test [1] concerns the target T1, Alpha-1A adrenergic receptor (Rattus norvegicus) (UniProt P43140).
T1 sequence (whole entry): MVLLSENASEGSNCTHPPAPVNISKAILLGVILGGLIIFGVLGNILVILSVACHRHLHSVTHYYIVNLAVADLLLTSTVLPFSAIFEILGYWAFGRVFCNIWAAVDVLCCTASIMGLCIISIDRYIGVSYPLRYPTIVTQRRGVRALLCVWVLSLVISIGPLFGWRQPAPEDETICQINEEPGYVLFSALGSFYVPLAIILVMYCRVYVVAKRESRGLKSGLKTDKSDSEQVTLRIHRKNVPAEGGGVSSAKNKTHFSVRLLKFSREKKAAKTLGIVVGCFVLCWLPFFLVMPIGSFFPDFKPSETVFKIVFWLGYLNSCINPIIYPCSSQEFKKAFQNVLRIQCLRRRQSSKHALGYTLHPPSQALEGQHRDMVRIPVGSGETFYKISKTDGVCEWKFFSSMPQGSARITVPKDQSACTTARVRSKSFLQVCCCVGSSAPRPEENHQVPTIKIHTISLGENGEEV
The test can be described thus: Antagonist activity at alpha1A adrenergic receptor in Wistar rat prostatic rat vas deferens assessed as inhibition of noradrenaline-induced contraction preincubated for 30 mins followed by noradrenaline addition measured after 45 mins in presence of cocaine hydrochloride. The test is classed as functional. The essentials: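 Prostatic rat vas deferens, 2 cm portions, held at 0.35 g in Tyrode (pH 7.4, 37 °C, 95% O2/5% CO2). Cocaine 10 μM added 20 min before the agonist. Tissue equilibrated 45 min and primed twice with 10 μM noradrenaline. Isotonic cumulative noradrenaline curves were run before and after 30 min antagonist. pA2 came from Schild plots (≥3 concentrations); otherwise pKB (van Rossum). n ≥ 4.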

Test [2] deals with T2, Alpha-1D adrenergic receptor (Rattus norvegicus) (UniProt P23944).
T2 sequence (whole entry): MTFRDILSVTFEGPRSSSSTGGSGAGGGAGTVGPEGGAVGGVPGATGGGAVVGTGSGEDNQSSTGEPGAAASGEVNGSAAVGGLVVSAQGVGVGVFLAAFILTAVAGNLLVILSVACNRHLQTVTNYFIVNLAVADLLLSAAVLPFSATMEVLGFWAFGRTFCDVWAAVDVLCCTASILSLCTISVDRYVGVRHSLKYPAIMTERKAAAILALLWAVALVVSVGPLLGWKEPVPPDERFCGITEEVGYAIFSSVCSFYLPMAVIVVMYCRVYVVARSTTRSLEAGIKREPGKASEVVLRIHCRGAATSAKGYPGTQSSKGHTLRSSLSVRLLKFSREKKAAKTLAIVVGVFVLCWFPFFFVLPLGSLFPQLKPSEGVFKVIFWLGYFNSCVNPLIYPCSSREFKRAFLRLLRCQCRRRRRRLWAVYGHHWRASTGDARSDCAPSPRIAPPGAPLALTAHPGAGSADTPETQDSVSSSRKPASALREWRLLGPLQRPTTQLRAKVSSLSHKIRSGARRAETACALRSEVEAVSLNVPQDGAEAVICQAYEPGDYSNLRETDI
Put plainly: Antagonist activity at alpha1D adrenergic receptor in Wistar rat thoracic aorta assessed as inhibition of noradrenaline-induced contraction measured after 30 mins in presence of cocaine hydrochloride and beta-adrenoceptor blocker propranolol hydrochloride. The test is classed as functional. The essentials:
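Helical thoracic aorta strips, endothelium removed (checked by loss of acetylcholine relaxation), in Krebs at 1 g, equilibrated ≥2 h. Isometric cumulative noradrenaline curves at 1 h intervals; the second served as control, the third followed 30 min antagonist.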

Test [3] has as its target T3, Alpha-1B adrenergic receptor (Rattus norvegicus, UniProt P15823).
T3 sequence (P15823 whole entry): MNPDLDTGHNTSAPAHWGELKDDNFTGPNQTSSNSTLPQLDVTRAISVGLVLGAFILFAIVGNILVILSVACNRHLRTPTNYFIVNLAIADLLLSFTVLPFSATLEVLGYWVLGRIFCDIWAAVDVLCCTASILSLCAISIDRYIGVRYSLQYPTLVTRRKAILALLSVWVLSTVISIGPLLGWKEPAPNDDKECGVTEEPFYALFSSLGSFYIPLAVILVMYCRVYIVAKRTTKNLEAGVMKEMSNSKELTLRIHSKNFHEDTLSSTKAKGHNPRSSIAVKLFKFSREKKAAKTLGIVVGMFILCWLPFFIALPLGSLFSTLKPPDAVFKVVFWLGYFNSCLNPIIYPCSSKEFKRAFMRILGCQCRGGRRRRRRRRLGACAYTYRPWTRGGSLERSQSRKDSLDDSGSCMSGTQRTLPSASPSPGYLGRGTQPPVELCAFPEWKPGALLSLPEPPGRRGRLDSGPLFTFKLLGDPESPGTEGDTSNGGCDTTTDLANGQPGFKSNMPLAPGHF
Put plainly: Antagonist activity at alpha1B adrenergic receptor in Wistar rat spleen assessed as inhibition of phenylephrine-induced contraction incubated for 30 mins in presence of beta-adrenoceptor blocker propranolol hydrochloride. The test is classed as functional. The following applies: read-out: pA2 (converted). In short, it runs like this: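 Spleen bisected longitudinally into strips in Krebs with propranolol 4 μM, held at 1 g and equilibrated 2 h. Two isometric cumulative phenylephrine curves, each followed by 30 min washing. Third curve after 30 min vehicle or antagonist. Potency as pA2 (Schild) or pKB at one concentration (van Rossum). Responses as % of control maximum; n ≥ 4.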

For test [4], the species on record is Homo sapiens. The test can be described thus: Selectivity ratio of compound effect for alpha1D adrenergic receptor (unknown origin) to compound effect for alpha1A adrenergic receptor (unknown origin).
The species named for test [5] is Homo sapiens. The test can be described thus: Selectivity ratio of compound effect for alpha1B adrenergic receptor (unknown origin) to compound effect for alpha1A adrenergic receptor (unknown origin).
Test [6] has as its target T4, Alpha-1A adrenergic receptor (Homo sapiens, UniProt P35348).
T4 sequence (P35348 whole entry): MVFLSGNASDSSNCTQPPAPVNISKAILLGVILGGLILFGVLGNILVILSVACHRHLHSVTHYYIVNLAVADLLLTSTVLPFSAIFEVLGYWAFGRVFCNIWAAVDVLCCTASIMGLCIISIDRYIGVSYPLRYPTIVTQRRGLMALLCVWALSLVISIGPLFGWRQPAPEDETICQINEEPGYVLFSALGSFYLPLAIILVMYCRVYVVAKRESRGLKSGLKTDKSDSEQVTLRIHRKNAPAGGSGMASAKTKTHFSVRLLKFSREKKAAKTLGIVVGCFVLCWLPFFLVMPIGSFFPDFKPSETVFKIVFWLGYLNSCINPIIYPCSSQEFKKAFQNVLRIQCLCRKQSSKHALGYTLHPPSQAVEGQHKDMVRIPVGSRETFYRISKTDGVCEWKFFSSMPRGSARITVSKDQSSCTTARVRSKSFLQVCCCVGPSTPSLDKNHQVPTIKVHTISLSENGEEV
The test can be described thus: Binding affinity to alpha1A adrenergic receptor (unknown origin).

Usually pKb stands for −log10 of the Kb, conventionally taken in molar units. Regarding `CCCN(CCC)c1nc(N2CCN(C(=O)c3ccco3)[C@H]3CCCC[C@H]32)nc2cc(OC)c(OC)cc12`, the figures for the pKb in test [1] and in test [2] were 5.89 and 6.22, respectively.
Turning to `CCCCCC(=O)N1CCN(c2nc(N)c3cc(OC)c(OC)cc3n2)[C@@H]2CCCC[C@@H]21`, in test [1], the pKb was 7.06.
With `COc1cc2nc(N3CCN(C(C)=O)[C@@H]4CCCC[C@@H]43)nc(N)c2cc1OC`, in test [3], the Kb was 0.617 nM.
Consider `COc1cc2nc(N3CCN(C(=O)Cc4ccc5ccccc5c4)[C@H]4CCCC[C@H]43)nc(N)c2cc1OC`, for which the pKb in test [1] came to 6.56.
As for `COc1cc2nc(N3CCN(C(C)=O)[C@H]4CCCC[C@H]43)nc(N)c2cc1OC`, in test [3], the Kb was 3.02 nM.
What is called Ki is a measure of affinity in units of concentration, obtained from inhibition or displacement. A lower Ki goes with higher affinity. Consider `COc1cc2nc(N3CCN(C(=O)C4COc5ccccc5O4)[C@H]4CCCC[C@H]43)nc(N)c2cc1OC` (single isomer, unassigned; (-)) [CYCLODOXAZOSIN], for which the Selectivity ratio was 1 in the test filed under Homo sapiens [4] and 2 in the test filed under Homo sapiens [5]. The affinity in test [6] corresponds to a Ki of 3.39 nM. Besides, in test [2], the negative-log Kb (pKb) was 7.1.
As to `COc1cc2nc(N3CCN(C(=O)C(C)(C)C)[C@H]4CCCC[C@H]43)nc(N)c2cc1OC`, the pKb in test [1] worked out at 7.17.
The same measure, in the same setting: in the case of `CCCN(CCC)c1nc(N2CCN(C(=O)c3ccco3)[C@@H]3CCCC[C@@H]32)nc2cc(OC)c(OC)cc12` it was 7.02.
For the molecule `COc1cc2nc(N3CCN(C(=O)COc4c(OC)cccc4C(C)C)[C@H]4CCCC[C@H]43)nc(N)c2cc1OC`, the Kb in test [3] was 191 nM.
Same read-out and setting: next, `COc1cc2nc(N3CCN(C(=O)OCc4ccccc4)[C@@H]4CCCC[C@@H]43)nc(N)c2cc1OC`: 1.82 nM.
